A short description of data set [1]: Relaxation of KCl-induced contraction in guinea pig terminal ilea assessed as reduction of contraction force at 100 uM. Format: functional, Cavia porcellus. Also noted: scale not given: the % may be the effect or the level left. The method in brief: (§1)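 Precontracted with 60 mM KCl at a resting tension of 4.9 mN. After a 45 min control period, compound (1–100 µM) was added cumulatively to steady state. Isometric force was recorded as % decrease; IC₅₀ from 4–6 experiments, mean ± SEM.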

Data set [2] can be described thus: Spasmolytic activity in guinea pig terminal ilea. Type of data set: functional, Cavia porcellus. The method in brief: as §1
Data set [3] can be described thus: Spasmolytic activity in guinea pig terminal ilea relative to resveratrol. Format: functional, Cavia porcellus. The method in brief:
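Ileal IC₅₀ was measured as for the KCl-precontracted (60 mM) guinea pig terminal ileum with cumulative dosing up to 100 µM. It is expressed as a potency index relative to resveratrol.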

Data set [4] can be described thus: Toxicity in guinea pig vascular smooth muscle. Format: tissue-based, Cavia porcellus, Muscle tissue. The method in brief: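 Guinea pig aortic rings in oxygenated Krebs–Henseleit at 35 °C, contracted with 90 mM KCl. Compound was added cumulatively up to 100 µM, and relaxation of isometric contraction force was recorded.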
The nature of data set [5]: Toxicity in guinea pig heart muscle. Type of data set: tissue-based, Cavia porcellus, Muscle tissue. The method in brief: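 Guinea pig heart muscle in oxygenated Krebs–Henseleit at 35 °C. Isometric contraction force was measured in electrically stimulated papillary muscles (Purkinje fibres removed, diameter <0.87 mm). Chronotropic effect was measured as spontaneous activity of isolated right atria. Compounds were added cumulatively. Paired Student's t-test.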

The nature of data set [6]: Relaxation of KCl-induced contraction in guinea pig terminal ilea assessed as reduction of contraction force at 30 uM. Type of data set: functional, Cavia porcellus. On the set-up: scale not given: the % may be the effect or the level left. The method in brief: as §1

pIC50: −log10 of the molar value. Some results are limits rather than exact numbers.

By pIC50 is commonly meant the IC50 on a negative log10 scale, so that one unit is a factor of ten. Turning to `COc1cc(NC(=O)c2cc(F)cc(F)c2)cc(OC)c1OC`, the Activity in data set [1] is listed as 22.87%; in data set [3], 0.87; in data set [4], “Non-toxic”; in data set [5], “Non-toxic”. The same molecule had a negative logarithm of the IC50 (pIC50) in data set [2] of 4.56.
Consider `O=C(Nc1cc(F)cc(F)c1)c1ccc(F)cc1`, for which the Activity in data set [1] is listed as 1.66%; in data set [3], 2.82; in data set [4] it was “Non-toxic”; in data set [5] it was “Non-toxic”. In data set [2], the pIC50 was 5.07.
Turning to `CSc1ccc(NC(=O)c2cc(F)cc(F)c2)cc1`, the Activity in data set [6] is 2.8%; in data set [3] it was 7.39; in data set [4] it was “Non-toxic”; in data set [5], “Non-toxic”. Moreover, in data set [2], the pIC50 was 5.49.
Consider `Oc1ccc(/C=C/c2cc(O)cc(O)c2)cc1` [RESVERATROL], for which the negative logarithm of the IC50 (pIC50) in data set [2] was 4.62. Moreover, the Activity in data set [3] was 1.
On to `COc1cc(NC(=O)c2ccc(OC(F)(F)F)cc2)cc(OC)c1`, for which the Activity is 11.99% in data set [1], 3.2 in data set [3], “Non-toxic” in data set [4] and “Non-toxic” in data set [5]. Besides, the negative-log IC50 (pIC50) in data set [2] was 5.12.
For `O=C(Nc1ccc(F)cc1F)c1cc(F)cc(F)c1`, the Activity in data set [1] is reported as 51.13%; in data set [3], over 0.24; in data set [4], “Non-toxic”; in data set [5], “Non-toxic”. In data set [2], this molecule showed a pIC50 of under 4.00.
Regarding `O=C(Nc1ccc(F)cc1)c1cc(F)cc(F)c1`, the Activity in data set [1] is recorded as 30.55%; in data set [3], 1.14; in data set [4] it was “Non-toxic”; in data set [5] it was “Non-toxic”. In addition, in data set [2], the negative logarithm of the IC50 (pIC50) was 4.68.
Consider `O=C(Nc1c(F)cc(F)cc1F)c1cc(F)cc(F)c1`, for which the Activity is 9% in data set [1], 0.92 in data set [3], “Non-toxic” in data set [4] and “Non-toxic” in data set [5]. The molecule further had a negative-log IC50 (pIC50) in data set [2] of 4.59.
On to `O=C(Nc1c(F)cc(F)cc1F)c1ccc(F)cc1`, for which the Activity was 28.35% in data set [1], 0.57 in data set [3], “Non-toxic” in data set [4] and “Non-toxic” in data set [5]. Also, the negative logarithm of the IC50 (pIC50) in data set [2] was 4.38.
As to `CN(C)c1ccc(NC(=O)c2cc(F)cc(F)c2)cc1`, the Activity in data set [1] is recorded as 23.93%; in data set [3], 0.8; in data set [4] it was “Non-toxic”; in data set [5], “Non-toxic”. For the same molecule, the pIC50 in data set [2] was 4.52.
Take `O=C(Nc1c(F)cc(F)cc1F)c1cc([N+](=O)[O-])cc([N+](=O)[O-])c1`: the Activity in data set [1] is given as 25.66%; in data set [3] it was 0.74; in data set [4], “Non-toxic”; in data set [5] it was “Non-toxic”. The same molecule had a pIC50 in data set [2] of 4.49.

The values above are taken from ChEMBL document CHEMBL1150382, “Benzanilides with spasmolytic activity: chemistry, pharmacology, and SAR” (Bioorg Med Chem, 2008).
